This is an account of results in ChEMBL document CHEMBL1134233, “Synthesis of phenylglycine derivatives as potent and selective antagonists of group III metabotropic glutamate receptors” (2001).

Assay [1] in a line: Antagonist activity at Group III Metabotropic glutamate receptor in rat spinal cord. It counts as functional. Summed up:
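Neonatal rat spinal cord preparation. Concentration–response curves to the group III agonist (S)-AP4 were constructed with and without the antagonist, and an apparent KD was derived from the curve shift.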

The nature of assay [2]: Antagonist activity at Group II Metabotropic glutamate receptor in rat spinal cord. It counts as functional. Summed up:
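Neonatal rat spinal cord preparation. Concentration–response curves to (1S,3S)-ACPD or (2R,4R)-APDC were built with and without antagonist to give an apparent K_D. For weak antagonists, a single antagonist concentration was tested against a single agonist-induced response in triplicate and reported as % antagonism.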

A short description of assay [3]: Antagonist activity at Group I Metabotropic glutamate receptor in rat spinal cord; Not effective at 1 mM. It counts as functional.
A short description of assay [4]: Antagonist activity at Group I Metabotropic glutamate receptor in rat spinal cord in the presence of (1S,3R)APCD at 1 mM as agonist challenge.
The nature of assay [5]: Antagonist activity at Group II Metabotropic glutamate receptor in rat spinal cord in the presence of (2R,4R)APDC at 1 uM as agonist challenge. It counts as functional. In a few lines: (§1)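 Neonatal rat spinal cord, one-point assay run in triplicate. A single antagonist concentration was tested against a single agonist-evoked response, expressed as percent antagonism. The agonist was (2R,4R)-APDC for group II and (S)-AP4 for group III.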

Assay [6] is described as follows: Antagonist activity at Group III Metabotropic glutamate receptor in rat spinal cord in the presence of (S)AP4 at 100 uM as agonist challenge. In kind it is functional. In a few lines:
as §1

Assay [7] can be described thus: Antagonist activity at Group I Metabotropic glutamate receptor in rat spinal cord. In kind it is functional.
A short description of assay [8]: Antagonist activity at Group III Metabotropic glutamate receptor in rat spinal cord; Not effective at 50 uM. It counts as functional.
Assay [9] in a line: Antagonist activity at Group III Metabotropic glutamate receptor in rat spinal cord; Not effective at 1 mM. It counts as functional.

Consider `CC(N)(C(=O)O)c1ccc(P(=O)(O)O)c(Cl)c1` (centres undefined), for which the KDs is 6.8 µM in [1], 726 µM in [2] and “No effect” in assay [3]. `NC(C(=O)O)(c1ccc(P(=O)(O)O)cc1)C1CC1` (centres undefined): the KDs in assay [1] is 1.7 µM; in assay [2] it was 53 µM. Besides, the Inhibition in [4] amounted to 70%. With `COc1cc(C(C)(N)C(=O)O)ccc1P(=O)(O)O` (centres undefined), the KDs in [5] was determined as 51 µM; in [6] it was 4.8 µM.

Take `CC(N)(C(=O)O)c1ccc(C(=O)O)cc1` (centres undefined): the figures for the KDs in assay [1], in [7] and in assay [2] were 227 µM, 144 µM and 479 µM, respectively. `Cc1cc(C(C)(N)C(=O)O)ccc1P(=O)(O)O` (centres undefined): the KDs in assay [1] was 5.5 µM.

On to `CCOP(=O)(O)c1ccc(C(C)(N)C(=O)O)cc1OC` (centres undefined), for which the KDs in [6] worked out at 13 µM.

Regarding `Cc1cc(P(=O)(O)O)ccc1C(C)(N)C(=O)O` (centres undefined), the KDs in assay [1] came out at 180 µM.

`COc1cc(C(N)(C(=O)O)C2CC2)ccc1P(=O)(O)O` (centres undefined): the KDs entry in [8] was “No effect”. `CC(N)(C(=O)O)c1ccc(P(=O)(O)O)cc1` (centres undefined): the KDs in [1] was 9.2 µM; in assay [2], 113 µM; in assay [3] it was “No effect”. For `CC(N)(C(=O)O)c1cccc(CP(=O)(O)O)c1` (centres undefined), in [9], the KDs result was “No effect”.
